Source: ChEMBL document CHEMBL3232847, “Discovery of 6-phenylpyrimido[4,5-b][1,4]oxazines as potent and selective acyl CoA:diacylglycerol acyltransferase 1 (DGAT1) inhibitors with in vivo efficacy in rodents” (J Med Chem, 2014)
pIC50: −log10 of the molar value. Calls of active or inactive are those of the source. The rule behind the calls is not given here.

Legend:
[1] = Clearance in Sprague-Dawley rat at 0.7 mg/kg, iv; type: ADME, organism-based; design: dose 0.7 mg/kg, route intravenous; conditions: in vivo
[2] = biological target: T1, Diacylglycerol O-acyltransferase 2 (Homo sapiens, UniProt Q96PD7); assay: Inhibition of human liver flag-tagged DGAT2 expressed in baculovirus infected insect cells after 2 hrs by SPA
T1 sequence (Q96PD7 whole entry): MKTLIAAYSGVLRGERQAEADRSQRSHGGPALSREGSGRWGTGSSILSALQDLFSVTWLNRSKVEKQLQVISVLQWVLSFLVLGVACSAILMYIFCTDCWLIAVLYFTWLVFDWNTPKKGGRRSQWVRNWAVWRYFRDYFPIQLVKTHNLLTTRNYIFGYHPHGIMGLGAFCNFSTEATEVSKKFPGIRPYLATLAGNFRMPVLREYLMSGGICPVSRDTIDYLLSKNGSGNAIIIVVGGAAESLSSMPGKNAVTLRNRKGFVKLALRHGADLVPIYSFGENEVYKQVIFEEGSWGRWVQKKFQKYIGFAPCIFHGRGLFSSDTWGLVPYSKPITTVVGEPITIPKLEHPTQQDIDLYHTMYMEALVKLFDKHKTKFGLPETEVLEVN

[3] = Volume of distribution at steady state in Sprague-Dawley rat at 0.7 mg/kg, iv; type: ADME, organism-based; design: dose 0.7 mg/kg, route intravenous; conditions: in vivo, read-out: Vdss
[4] = Oral bioavailability in Sprague-Dawley rat at 5 mg/kg; type: ADME, organism-based; conditions: in vivo
[5] = Clearance in beagle dog at 0.2 mg/kg, iv; type: ADME, organism-based, Canis lupus familiaris; design: dose 0.2 mg/kg, route intravenous; conditions: in vivo
[6] = Oral bioavailability in beagle dog at 2 mg/kg; type: ADME, organism-based, Canis lupus familiaris; conditions: in vivo
[7] = Volume of distribution at steady state in cynomolgus monkey at 0.5 mg/kg, iv; type: ADME, organism-based, Macaca fascicularis; design: dose 0.5 mg/kg, route intravenous; conditions: in vivo, read-out: Vdss
[8] = system: Rattus norvegicus; assay: Toxicity in Sprague-Dawley rat assessed as sebaceous gland atrophy at 30 to 100 mg/kg, po qd by 14-day multiple-dose toxicity study; type: organism-based; design: dose 30-100 mg/kg, route oral; conditions: in vivo
Outline: (§1)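 Sprague−Dawley rats were dosed po once daily for 14 days. Clinical and histopathological findings were assessed, and plasma AUC was recorded for each dose.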

[9] = system: Cynomolgus monkey; assay: Toxicity in cynomolgus monkey assessed as elevation of change in clinical parameters at 10 to 30 mg/kg/day, po qd by 21-day multiple-dose toxicity study relative to control; type: organism-based, Macaca fascicularis; design: route oral; conditions: in vivo
Outline: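 Cynomolgus monkeys were dosed po once daily at 10 and 30 mg/kg for 21 days. ALT and AST levels, QTc intervals, and clinical and histopathological findings were assessed, and plasma AUC was recorded for each dose.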

[10] = AUC in cynomolgus monkey at 30 mg/kg/day, po qd; type: ADME, organism-based, Macaca fascicularis; design: route oral; conditions: plasma
Outline: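 Cynomolgus monkeys dosed orally once daily at 10 or 30 mg/kg for 21 days in a multiple-dose toxicity study. Plasma AUC was reported, with ALT/AST levels, QTc intervals and clinical and histopathological findings monitored.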

[11] = Volume of distribution at steady state in Sprague-Dawley rat at 1 mg/kg, iv; type: ADME, organism-based; design: dose 1 mg/kg, route intravenous; conditions: in vivo, read-out: Vdss
[12] = Volume of distribution at steady state in rhesus monkey at 0.2 mg/kg, iv; type: ADME, organism-based, Macaca mulatta; design: dose 0.2 mg/kg, route intravenous; conditions: in vivo, read-out: Vdss
[13] = system: Rattus norvegicus; assay: Toxicity in Sprague-Dawley rat assessed as change in clinical parameters at 30 mg/kg, po by 14-day multiple-dose toxicity study; type: organism-based; design: dose 30 mg/kg, route oral; conditions: in vivo; outline: as §1
[14] = AUC in cynomolgus monkey at 100 mg/kg, po administered as single dose relative to control; type: ADME, organism-based, Macaca fascicularis; design: dose 100 mg/kg, route oral; conditions: plasma
Outline: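 Cynomolgus monkeys received a single oral dose of 100 mg/kg. Plasma AUC was recorded alongside plasma liver enzymes ALT and AST.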

[15] = species: Rattus norvegicus; assay: Inhibition of rat small intestine microsomal MGAT up to 10 uM by TLC technique in presence of monoacylglycerol and [14C] palmitoyl CoA; type: microsomes
[16] = AUC in CD1 mouse at 2 mg/kg, po; type: ADME, organism-based; design: dose 2 mg/kg, route oral; conditions: plasma
[17] = Oral Bioavailability in CD1 mouse at 2 mg/kg; type: ADME, organism-based; conditions: in vivo

clearance [1] [mL/min/kg] | pIC50 [2] | Vd [3] [L/kg] | bioavailability [4] [%] | clearance [5] [mL/min/kg] | bioavailability [6] [%] | Vd [7] [L/kg] | AUC [10] [µM·h] | Vd [11] [L/kg] | Vd [12] [L/kg] | AUC [14] [µM·h] | AUC [16] [ng·h/mL] | bioavailability [17] [%] | Compound | Activity [8] | Activity [9] | Activity [13] | inhibition [15]
3.5 | < 5.00 | 1.1 | 98 | 2.33 | 22 | 0.44 | 2560 |  |  |  |  |  | CC1(C)Oc2nc(C(F)(F)F)nc(N)c2N=C1c1ccc2c(c1)CC[C@]21CC[C@@H](CC(=O)O)CC1 | Toxic | Non-toxic |  | 
 |  |  |  |  |  |  |  | 1.65 | 0.46 | 1420 | 6690 | 40 | CC1(C)Oc2ncnc(N)c2N=C1c1ccc([C@H]2CC[C@H](CC(=O)O)CC2)cc1 |  |  | Non-toxic | inactive
